From ChEMBL document CHEMBL1126182, “Antibacterials. synthesis and structure-activity studies of 3-aryl-2-oxooxazolidines. 4. Multiply-substituted aryl derivatives” (1992)
In brackets after ≈: the same amount, converted by molar mass.

Legend:
[1] = system: Enterococcus faecalis; test: Antibacterial activity against Enterococcus faecalis STCO-19; format: functional
Procedure, shortened: (§1)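 MIC by microtiter broth dilution. For racemic samples, the measured MIC was divided by two, since only one oxazolidinone enantiomer is antibacterial.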

[2] = system: Staphylococcus aureus; test: Antibacterial activity against Staphylococcus aureus SFCO-1a cell line.; format: functional; procedure, shortened: as §1

Row | SMILES | MIC [1] | MIC [2]
1 | CCCc1cccc(N2CC(CNC(C)=O)OC2=O)c1 (stereo unspecified) | 128 µg/mL (≈ 463 µM) | 64 µg/mL (≈ 232 µM)
2 | CC(=O)NCC1CN(c2cccc(F)c2)C(=O)O1 (stereo unspecified) | 32 µg/mL (≈ 127 µM) | 32 µg/mL (≈ 127 µM)
3 | CC(=O)NCC1CN(c2cccc(I)c2)C(=O)O1 (stereo unspecified) | 128 µg/mL (≈ 355 µM) | 64 µg/mL (≈ 178 µM)
4 | CSc1cc(N2CC(CNC(C)=O)OC2=O)ccc1C(C)=O (stereo unspecified) | > 128 µg/mL | > 128 µg/mL
5 | CC(=O)NC[C@H]1CN(c2ccc(C)c(C)c2)C(=O)O1 | 16 µg/mL (≈ 61 µM) | 8 µg/mL (≈ 30.5 µM)
6 | COc1cc(OC)cc(N2CC(CNC(C)=O)OC2=O)c1 (stereo unspecified) | > 128 µg/mL | > 128 µg/mL
7 | CC(=O)NCC1CN(c2cccc(Cl)c2)C(=O)O1 (stereo unspecified) | 128 µg/mL (≈ 476 µM) | 64 µg/mL (≈ 238 µM)
8 | CC(=O)NCC1CN(c2cccc(O)c2)C(=O)O1 (stereo unspecified) | > 128 µg/mL | > 128 µg/mL
9 | COc1cccc(N2CC(CNC(C)=O)OC2=O)c1 (stereo unspecified) | 64 µg/mL (≈ 242 µM) | 64 µg/mL (≈ 242 µM)
10 | COc1ccc([N+](=O)[O-])cc1N1C[C@H](CNC(C)=O)OC1=O | > 128 µg/mL | > 128 µg/mL
11 | C#Cc1ccc(N2C[C@H](CNC(C)=O)OC2=O)c(F)c1 | 128 µg/mL (≈ 463 µM) | 128 µg/mL (≈ 463 µM)
12 | CC(=O)NCC1CN(c2ccc(C(C)=O)c([S+](C)[O-])c2)C(=O)O1 (stereo unspecified) | > 128 µg/mL | > 128 µg/mL
13 | COc1cc(N2CC(CNC(C)=O)OC2=O)ccc1C(C)=O (stereo unspecified) | > 128 µg/mL | > 128 µg/mL
14 | CC(=O)NCC1CN(c2ccc(C(C)=O)c(I)c2)C(=O)O1 (stereo unspecified) | 32 µg/mL (≈ 79.6 µM) | 32 µg/mL (≈ 79.6 µM)
15 | COc1cc([N+](=O)[O-])ccc1N1C[C@H](CNC(C)=O)OC1=O | > 128 µg/mL | > 128 µg/mL
16 | CC(=O)NCC1CN(c2cccc(C)c2)C(=O)O1 (stereo unspecified) | 32 µg/mL (≈ 129 µM) | 32 µg/mL (≈ 129 µM)
17 | CC(=O)NC[C@H]1CN(c2ccc([N+](=O)[O-])cc2[N+](=O)[O-])C(=O)O1 | > 128 µg/mL | > 128 µg/mL
18 | CC(=O)NCC1CN(c2cccc([S+](C)[O-])c2)C(=O)O1 (stereo unspecified) | > 128 µg/mL | > 128 µg/mL
19 | CC(=O)NCC1CN(c2cccc(S(C)(=O)=O)c2)C(=O)O1 (stereo unspecified) | > 128 µg/mL | > 128 µg/mL
20 | CC(=O)NCC1CN(c2ccc(C(C)=O)c(S(C)(=O)=O)c2)C(=O)O1 (stereo unspecified) | > 128 µg/mL | > 128 µg/mL
21 | CC(=O)NC[C@H]1CN(c2ccc(C(C)=O)cc2F)C(=O)O1 | 32 µg/mL (≈ 109 µM) | 32 µg/mL (≈ 109 µM)
22 | CC(=O)NCC1CN(c2cccc(N)c2)C(=O)O1 (stereo unspecified) | > 128 µg/mL | > 128 µg/mL
23 | CC(=O)NCC1CN(c2c(F)cc(C(C)=O)cc2F)C(=O)O1 (stereo unspecified) | > 128 µg/mL | > 128 µg/mL
24 | CC(=O)NCC1CN(c2cccc(Br)c2)C(=O)O1 (stereo unspecified) | 64 µg/mL (≈ 204 µM) | 16 µg/mL (≈ 51.1 µM)
25 | CC(=O)NC[C@H]1CN(c2ccc3[nH]ccc3c2)C(=O)O1 | > 128 µg/mL | > 128 µg/mL
26 | CCCc1cc(N2CC(CNC(C)=O)OC2=O)ccc1C(C)=O (stereo unspecified) | > 128 µg/mL | > 128 µg/mL
27 | CC(=O)NCC1CN(c2ccccc2)C(=O)O1 (stereo unspecified) | 128 µg/mL (≈ 546 µM) | 128 µg/mL (≈ 546 µM)
28 | CC(=O)NCC1CN(c2cc(C)cc(C)c2)C(=O)O1 (stereo unspecified) | > 128 µg/mL | > 128 µg/mL

Now from value to compound:

Row | MIC [1] | MIC [2] | SMILES
29 | 8 µg/mL (≈ 28.1 µM) | 4 µg/mL (≈ 14.1 µM) | CC(=O)NC[C@H]1CN(c2ccc3ccccc3c2)C(=O)O1
30 | 8 µg/mL (≈ 22.5 µM) | 4 µg/mL (≈ 11.3 µM) | CC(=O)NCC1CN(c2ccc(C(C)=O)c(Br)c2)C(=O)O1 (stereo unspecified)
31 | 2 µg/mL (≈ 6.94 µM) | 2 µg/mL (≈ 6.94 µM) | CC(=O)NC[C@H]1CN(c2ccc3c(c2)CCC3=O)C(=O)O1 [PNU-82965]
32 | 16 µg/mL (≈ 57.1 µM) | 16 µg/mL (≈ 57.1 µM) | CSc1cccc(N2CC(CNC(C)=O)OC2=O)c1 (stereo unspecified)
33 | 16 µg/mL (≈ 61 µM) | 16 µg/mL (≈ 61 µM) | CCc1cccc(N2CC(CNC(C)=O)OC2=O)c1 (stereo unspecified)
34 | 4 µg/mL (≈ 14.3 µM) | 4 µg/mL (≈ 14.3 µM) | CC(=O)NCC1CN(c2cccc([N+](=O)[O-])c2)C(=O)O1 (stereo unspecified)
35 | 1 µg/mL (≈ 3.44 µM) | 1 µg/mL (≈ 3.44 µM) | CC(=O)NC[C@H]1CN(c2ccc(C(C)=O)c(C)c2)C(=O)O1
36 | 4 µg/mL (≈ 14.6 µM) | 2 µg/mL (≈ 7.29 µM) | CC(=O)NC[C@H]1CN(c2ccc3c(c2)CCC3)C(=O)O1
37 | 8 µg/mL (≈ 25.8 µM) | 8 µg/mL (≈ 25.8 µM) | CC(=O)NCC1CN(c2ccc([S+](C)[O-])c(C)c2)C(=O)O1 (stereo unspecified)
38 | 1 µg/mL (≈ 3.62 µM) | 0.5 µg/mL (≈ 1.81 µM) | CC(=O)NC[C@H]1CN(c2ccc(C(C)=O)cc2)C(=O)O1 [DUP-721]
39 | 8 µg/mL (≈ 24.6 µM) | 8 µg/mL (≈ 24.6 µM) | CSc1ccc(N2CC(CNC(C)=O)OC2=O)cc1[N+](=O)[O-] (stereo unspecified)
40 | 2 µg/mL (≈ 6.44 µM) | 2 µg/mL (≈ 6.44 µM) | CC(=O)NCC1CN(c2ccc(C(C)=O)c(Cl)c2)C(=O)O1 (stereo unspecified)
41 | 2 µg/mL (≈ 6.84 µM) | 2 µg/mL (≈ 6.84 µM) | CC(=O)NCC1CN(c2ccc(C(C)=O)c(O)c2)C(=O)O1 (stereo unspecified)
42 | 4 µg/mL (≈ 13.7 µM) | 4 µg/mL (≈ 13.7 µM) | CC(=O)NCC1CN(c2ccc(C(C)=O)c(N)c2)C(=O)O1 (stereo unspecified)
43 | 2 µg/mL (≈ 6.8 µM) | 1 µg/mL (≈ 3.4 µM) | CC(=O)NCC1CN(c2ccc(C(C)=O)c(F)c2)C(=O)O1 (stereo unspecified)
44 | 8 µg/mL (≈ 26.3 µM) | 16 µg/mL (≈ 52.6 µM) | CCc1cc(N2CC(CNC(C)=O)OC2=O)ccc1C(C)=O (stereo unspecified)
45 | 4 µg/mL (≈ 14.5 µM) | 2 µg/mL (≈ 7.24 µM) | CCCc1ccc(N2C[C@H](CNC(C)=O)OC2=O)cc1
46 | 4 µg/mL (≈ 14.3 µM) | 4 µg/mL (≈ 14.3 µM) | CSc1ccc(N2CC(CNC(C)=O)OC2=O)cc1 (stereo unspecified)
47 | 4 µg/mL (≈ 13.5 µM) | 4 µg/mL (≈ 13.5 µM) | CC(=O)NCC1CN(c2ccc([S+](C)[O-])cc2)C(=O)O1 (stereo unspecified)
48 | 8 µg/mL (≈ 23.4 µM) | 8 µg/mL (≈ 23.4 µM) | CC(=O)NCC1CN(c2ccc([S+](C)[O-])c([N+](=O)[O-])c2)C(=O)O1 (stereo unspecified)
